In the M2OR odorant receptor database:

Key:
Details in all cases: stereoisomer not certain
UniProt Q8VGL0 = target: T1, UniProt Q8VGL0
T1 sequence (whole entry): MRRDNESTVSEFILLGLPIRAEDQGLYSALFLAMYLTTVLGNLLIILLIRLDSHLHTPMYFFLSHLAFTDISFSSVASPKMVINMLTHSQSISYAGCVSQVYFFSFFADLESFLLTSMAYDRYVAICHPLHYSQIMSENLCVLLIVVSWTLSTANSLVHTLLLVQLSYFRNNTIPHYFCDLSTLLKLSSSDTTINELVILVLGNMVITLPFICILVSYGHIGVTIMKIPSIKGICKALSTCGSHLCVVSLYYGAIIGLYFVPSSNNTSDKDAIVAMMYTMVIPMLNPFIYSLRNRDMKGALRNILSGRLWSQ
Procedure, shortened: (§1)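 Transient luciferase assays in mammalian cell lines were common, though methods varied by source. The values come from published papers and their supplementary material, with extra details from the original authors when needed. Responsive refers to a measured signal the original authors judged statistically different from baseline, and non-responsive (inactive) to the remainder.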

UniProt Q8VGU3 = target: T2, UniProt Q8VGU3
T2 sequence (whole entry): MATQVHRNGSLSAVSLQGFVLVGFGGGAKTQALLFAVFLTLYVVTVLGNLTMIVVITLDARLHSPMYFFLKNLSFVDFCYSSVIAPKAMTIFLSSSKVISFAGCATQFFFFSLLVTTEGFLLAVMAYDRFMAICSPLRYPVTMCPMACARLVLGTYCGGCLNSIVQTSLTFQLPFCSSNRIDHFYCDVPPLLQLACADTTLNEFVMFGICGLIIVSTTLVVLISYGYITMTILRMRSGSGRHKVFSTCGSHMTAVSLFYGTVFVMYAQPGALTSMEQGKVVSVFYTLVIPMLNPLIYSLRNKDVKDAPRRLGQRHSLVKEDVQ
Procedure, shortened: as §1

UniProt Q8VGV7 = target: T3, UniProt Q8VGV7
T3 sequence (whole entry): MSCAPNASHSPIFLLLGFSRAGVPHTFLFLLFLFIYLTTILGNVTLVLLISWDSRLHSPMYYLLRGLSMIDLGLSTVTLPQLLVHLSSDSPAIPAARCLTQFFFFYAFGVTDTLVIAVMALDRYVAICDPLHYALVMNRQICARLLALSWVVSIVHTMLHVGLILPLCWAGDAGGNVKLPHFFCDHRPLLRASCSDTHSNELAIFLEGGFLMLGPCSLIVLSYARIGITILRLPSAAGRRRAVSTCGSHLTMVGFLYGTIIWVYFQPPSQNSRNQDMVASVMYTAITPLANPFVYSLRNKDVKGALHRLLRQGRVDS
Procedure, shortened: as §1

UniProt Q8VGX3 = target: T4, UniProt Q8VGX3
T4 sequence (whole entry): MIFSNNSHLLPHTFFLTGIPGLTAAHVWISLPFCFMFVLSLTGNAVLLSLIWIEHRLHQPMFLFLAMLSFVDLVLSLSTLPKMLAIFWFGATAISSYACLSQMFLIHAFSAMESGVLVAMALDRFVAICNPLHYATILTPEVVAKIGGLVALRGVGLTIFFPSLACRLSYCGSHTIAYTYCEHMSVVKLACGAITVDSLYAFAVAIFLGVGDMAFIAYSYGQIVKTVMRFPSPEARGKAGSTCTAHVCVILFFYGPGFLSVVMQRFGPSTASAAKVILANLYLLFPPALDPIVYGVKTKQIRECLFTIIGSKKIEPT
Procedure, shortened: as §1

UniProt Q8VGX5 = target: T5, UniProt Q8VGX5
T5 sequence (whole entry): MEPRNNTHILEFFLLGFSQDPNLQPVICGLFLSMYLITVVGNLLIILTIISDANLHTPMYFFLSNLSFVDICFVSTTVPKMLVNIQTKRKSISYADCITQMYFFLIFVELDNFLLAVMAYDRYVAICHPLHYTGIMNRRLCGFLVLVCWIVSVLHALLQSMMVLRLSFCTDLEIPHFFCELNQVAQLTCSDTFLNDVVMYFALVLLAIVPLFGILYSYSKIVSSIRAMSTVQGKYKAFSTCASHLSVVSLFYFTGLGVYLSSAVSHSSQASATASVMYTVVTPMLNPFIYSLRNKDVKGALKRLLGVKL
Procedure, shortened: as §1

UniProt Q8VGZ2 = target: T6, UniProt Q8VGZ2
T6 sequence (whole entry): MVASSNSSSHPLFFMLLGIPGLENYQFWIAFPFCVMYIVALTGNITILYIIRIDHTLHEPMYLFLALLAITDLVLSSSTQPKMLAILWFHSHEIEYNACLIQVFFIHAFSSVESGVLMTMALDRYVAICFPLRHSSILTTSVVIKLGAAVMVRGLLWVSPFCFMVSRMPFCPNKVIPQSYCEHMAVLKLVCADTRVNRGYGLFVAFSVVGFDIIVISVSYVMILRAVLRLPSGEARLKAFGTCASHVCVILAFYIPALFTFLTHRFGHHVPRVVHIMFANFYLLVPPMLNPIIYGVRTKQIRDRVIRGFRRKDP
Procedure, shortened: as §1

UniProt Q8VGZ7 = target: T7, UniProt Q8VGZ7
T7 sequence (whole entry): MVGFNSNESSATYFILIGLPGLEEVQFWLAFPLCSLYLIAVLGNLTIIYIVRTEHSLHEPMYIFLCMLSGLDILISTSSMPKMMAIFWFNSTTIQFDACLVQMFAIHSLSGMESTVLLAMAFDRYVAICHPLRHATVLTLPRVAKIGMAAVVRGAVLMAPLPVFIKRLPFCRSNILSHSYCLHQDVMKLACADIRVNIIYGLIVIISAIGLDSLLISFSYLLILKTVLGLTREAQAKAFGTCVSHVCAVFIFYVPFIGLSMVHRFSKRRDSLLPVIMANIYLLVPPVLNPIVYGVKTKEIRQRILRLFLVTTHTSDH
Procedure, shortened: as §1

UniProt Q8VH16 = target: T8, UniProt Q8VH16
T8 sequence (whole entry): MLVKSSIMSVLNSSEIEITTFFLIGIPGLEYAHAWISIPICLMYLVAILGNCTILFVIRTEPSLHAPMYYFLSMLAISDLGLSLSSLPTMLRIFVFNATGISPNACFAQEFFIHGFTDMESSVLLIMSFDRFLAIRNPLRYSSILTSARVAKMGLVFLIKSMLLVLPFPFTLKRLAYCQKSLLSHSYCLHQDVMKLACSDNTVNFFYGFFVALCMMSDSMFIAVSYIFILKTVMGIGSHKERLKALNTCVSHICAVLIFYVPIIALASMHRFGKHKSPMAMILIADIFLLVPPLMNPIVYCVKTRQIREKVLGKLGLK
Procedure, shortened: as §1

UniProt Q8VH20 = target: T9, UniProt Q8VH20
T9 sequence (whole entry): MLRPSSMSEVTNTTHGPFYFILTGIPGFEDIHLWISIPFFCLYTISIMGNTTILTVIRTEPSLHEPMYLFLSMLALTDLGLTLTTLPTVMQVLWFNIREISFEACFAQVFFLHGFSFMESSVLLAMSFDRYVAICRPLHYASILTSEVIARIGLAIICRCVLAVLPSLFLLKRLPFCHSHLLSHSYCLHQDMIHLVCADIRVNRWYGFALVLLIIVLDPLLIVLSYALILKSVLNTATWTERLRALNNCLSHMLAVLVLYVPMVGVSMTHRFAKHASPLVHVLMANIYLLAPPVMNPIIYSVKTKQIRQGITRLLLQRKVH
Procedure, shortened: as §1

Measured: odorant receptor agonist call;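 also: active if original authors judged signal statistically different from baseline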

CSSC
inactive: all assays above

C=C(C)C1CC=C(C=O)CC1 (stereo not drawn)
inactive: all assays above
